ChEMBL document CHEMBL4261600 (Eur J Med Chem, 2018)
Activity calls are given as the source filed them.

Experiments:
A-375 = assay: Antiproliferative activity against human A375 cells after 72 hrs by Celltiter-Glo assay; format: functional; conditions: A-375, 72 h
Procedure, shortened: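 Cells seeded at 3000/well in 96-well plates, exposed to serially diluted compound for 72 h at 37 °C, 5% CO2. Viability read by CellTiter-Glo luminescence and normalized to DMSO control. GI50 derived from curve fit, mean of three independent measurements. Culture media: DMEM/10% FBS for adherent lines; IMDM for MV4-11 and MEC-1/2; RPMI 1640 for suspension lines and CHL.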

[1] = target: Cyclin-dependent kinase 9 (Homo sapiens, UniProt P50750); assay: Inhibition of CDK9 in human MEC1 cells assessed as decrease in RNA polymerase 2 phosphorylation at Ser 2 residues in CTD domain after 2 hrs by immunoblotting analysis; format: cell-based
Homo sapiens = organism: Homo sapiens; assay: Induction of apoptosis in human MEC1 cells assessed as decrease in c-MYC level after 2 hrs by immunoblotting analysis; format: functional, cell-based
[2] = Cmax in mouse at 3 mg/kg, iv by LC-MS/MS analysis; format: ADME, organism-based; parameters: dose 3 mg/kg, route intravenous; conditions: in vivo
[3] = MRT (0 to t) in mouse at 3 mg/kg, iv by LC-MS/MS analysis; format: ADME, organism-based; conditions: in vivo
MV4-11 = assay: Antitumor activity against human MV4-11 cells xenografted in nu/nu mouse assessed as tumor growth inhibition at 10 to 30 mg/kg, po administered via gavage for 2 weeks measured every day during compound dosing; format: functional, organism-based
Procedure, shortened: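 Female nu/nu mice, five weeks old, implanted subcutaneously in the right flank with 5 million MV4-11 cells in PBS/Matrigel 1:1. Daily oral gavage in 0.5% methylcellulose/0.4% Tween80 started at tumor volume 200–400 mm³, 10, 20 or 30 mg/kg/day or vehicle, 5 mice per group. Tumor volume (W²×L)/2 and body weight measured daily; mean ± SEM.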

[4] = target: NUAK family SNF1-like kinase 1 (Homo sapiens) (UniProt O60285); assay: Binding affinity to wild-type human partial length ARK5 (E25 to I332 residues) expressed in bacterial expression system assessed as remaining unbound target protein level at 1000 nM by Kinomescan method relative to control
Procedure, shortened: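 Profiled in a KINOMEscan binding panel with the inhibitor at a single concentration of 1 μM. Binding to each kinase was read out as percent of control, relative to a DMSO control. Strong binders were defined as those with a percent control value below 1.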

[5] = target: Cyclin-dependent kinase-like 1 (Homo sapiens) (UniProt Q00532); assay: Binding affinity to wild-type human full length CDKL1 (M1 to I358 residues) expressed in mammalian expression system assessed as remaining unbound target protein level at 1000 nM by Kinomescan method relative to control
Procedure, shortened: (§1)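 Single-point competition binding screen across a panel of 468 kinases and mutants, with the inhibitor at 1 μM. Binding is read out as percent of a DMSO control, and targets below 1 percent control were classed as strong binders.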

[6] = target: Ephrin type-A receptor 4 (Homo sapiens) (UniProt P54764); assay: Binding affinity to wild-type human partial length EPHA4 (T601 to R897 residues) expressed in bacterial expression system assessed as remaining unbound target protein level at 1000 nM by Kinomescan method relative to control
[7] = target: Fibroblast growth factor receptor 3 (Homo sapiens) (UniProt P22607); assay: Binding affinity to wild-type human partial length FGFR3 (R442 to S771 residues) expressed in bacterial expression system assessed as remaining unbound target protein level at 1000 nM by Kinomescan method relative to control
[8] = tested on: Receptor-type tyrosine-protein kinase FLT3 (Homo sapiens), P36888 [D835H]; assay: Binding affinity to human partial length FLT3 D835H mutant (V592 to Y969 residues) expressed in bacterial expression system assessed as remaining unbound target protein level at 1000 nM by Kinomescan method relative to control
Procedure, shortened: (§2)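 KINOMEscan competition-binding profiling across the panel of 468 kinases and mutants, with inhibitor tested at 1 μM. Binding is expressed as percent of control, with DMSO as the reference control.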

[9] = target: Tyrosine-protein kinase FRK (Homo sapiens) (UniProt P42685); assay: Binding affinity to wild-type human partial length FRK (A215 to F503 residues) expressed in bacterial expression system assessed as remaining unbound target protein level at 1000 nM by Kinomescan method relative to control
[10] = target: Cyclin-G-associated kinase (Homo sapiens) (UniProt O14976); assay: Binding affinity to wild-type human partial length GAK (G13 to Y338 residues) expressed in bacterial expression system assessed as remaining unbound target protein level at 1000 nM by Kinomescan method relative to control
[11] = target: Serine/threonine-protein kinase LATS2 (Homo sapiens) (UniProt Q9NRM7); assay: Binding affinity to wild-type human partial length LATS2 (Q641 to V1088 residues) expressed in mammalian expression system assessed as remaining unbound target protein level at 1000 nM by Kinomescan method relative to control
[12] = target: MAP/microtubule affinity-regulating kinase 3 (Homo sapiens) (UniProt P27448); assay: Binding affinity to wild-type human full length MARK3 (M1 to L729 residues) expressed in bacterial expression system assessed as remaining unbound target protein level at 1000 nM by Kinomescan method relative to control; procedure, shortened: as §1
[13] = target: Dual specificity mitogen-activated protein kinase kinase 7 (Homo sapiens) (UniProt O14733); assay: Binding affinity to wild-type human full length MKK7 (M1 to R419 residues) expressed in mammalian expression system assessed as remaining unbound target protein level at 1000 nM by Kinomescan method relative to control; procedure, shortened: as §1
[14] = target: Mitogen-activated protein kinase kinase kinase 14 (Homo sapiens) (UniProt Q99558); assay: Binding affinity to wild-type human partial length NIK (L318 to P947 residues) expressed in mammalian expression system assessed as remaining unbound target protein level at 1000 nM by Kinomescan method relative to control
[15] = tested on: Phosphatidylinositol 4,5-bisphosphate 3-kinase catalytic subunit alpha isoform (Homo sapiens), P42336 [M1043I]; assay: Binding affinity to human partial length PIK3CA M1043I mutant (R108 to N1068 residues) expressed in mammalian expression system assessed as remaining unbound target protein level at 1000 nM by Kinomescan method relative to control; procedure, shortened: as §2
[16] = target: Uncharacterized serine/threonine-protein kinase SBK3 (Homo sapiens) (UniProt P0C264); assay: Binding affinity to wild-type human partial length SgK110 (L22 to R329 residues) expressed in bacterial expression system assessed as remaining unbound target protein level at 1000 nM by Kinomescan method relative to control
[17] = target: Serine/threonine-protein kinase tousled-like 1 (Homo sapiens) (UniProt Q9UKI8); assay: Binding affinity to wild-type human partial length TLK1 (K447 to A754 residues) expressed in bacterial expression system assessed as remaining unbound target protein level at 1000 nM by Kinomescan method relative to control
[18] = target: Serine/threonine-protein kinase tousled-like 2 (Homo sapiens) (UniProt Q86UE8); assay: Binding affinity to wild-type human partial length TLK2 (E424 to N749 residues) expressed in bacterial expression system assessed as remaining unbound target protein level at 1000 nM by Kinomescan method relative to control

Cyclin-dependent kinase 9, sequence (P50750 whole entry, the tested form may be a part): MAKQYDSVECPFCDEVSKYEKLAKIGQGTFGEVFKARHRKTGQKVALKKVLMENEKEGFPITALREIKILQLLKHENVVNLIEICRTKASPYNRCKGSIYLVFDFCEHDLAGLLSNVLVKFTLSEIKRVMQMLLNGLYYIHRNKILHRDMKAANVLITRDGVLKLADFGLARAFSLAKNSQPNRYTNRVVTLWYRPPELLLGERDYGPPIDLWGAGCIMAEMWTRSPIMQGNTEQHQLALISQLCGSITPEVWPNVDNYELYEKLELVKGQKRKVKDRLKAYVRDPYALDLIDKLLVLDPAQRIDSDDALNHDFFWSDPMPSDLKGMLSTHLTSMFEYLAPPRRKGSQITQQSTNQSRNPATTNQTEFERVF
MAP/microtubule affinity-regulating kinase 3 (Homo sapiens), sequence (P27448 whole entry, looked up, the tested form may be a part): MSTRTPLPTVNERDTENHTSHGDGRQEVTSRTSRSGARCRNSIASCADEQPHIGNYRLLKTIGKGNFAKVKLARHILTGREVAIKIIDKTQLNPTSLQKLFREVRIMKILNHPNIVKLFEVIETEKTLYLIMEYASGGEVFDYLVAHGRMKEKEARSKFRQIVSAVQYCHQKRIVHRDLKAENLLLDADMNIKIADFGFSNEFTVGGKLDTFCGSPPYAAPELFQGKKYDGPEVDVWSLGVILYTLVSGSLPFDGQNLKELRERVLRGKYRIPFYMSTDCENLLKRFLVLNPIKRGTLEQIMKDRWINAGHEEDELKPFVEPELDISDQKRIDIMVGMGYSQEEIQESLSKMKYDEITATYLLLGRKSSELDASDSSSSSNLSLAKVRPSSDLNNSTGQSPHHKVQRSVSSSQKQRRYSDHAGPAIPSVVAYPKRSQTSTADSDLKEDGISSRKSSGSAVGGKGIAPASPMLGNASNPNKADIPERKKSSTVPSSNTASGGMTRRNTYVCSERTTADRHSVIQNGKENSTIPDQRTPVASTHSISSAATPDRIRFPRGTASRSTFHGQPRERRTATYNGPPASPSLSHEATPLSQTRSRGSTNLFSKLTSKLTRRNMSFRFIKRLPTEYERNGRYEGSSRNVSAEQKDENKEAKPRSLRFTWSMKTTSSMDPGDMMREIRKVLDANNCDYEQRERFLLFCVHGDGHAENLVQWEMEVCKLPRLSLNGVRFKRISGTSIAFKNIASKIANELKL
Serine/threonine-protein kinase LATS2 (Homo sapiens), sequence (Q9NRM7 whole entry, the tested form may be a part): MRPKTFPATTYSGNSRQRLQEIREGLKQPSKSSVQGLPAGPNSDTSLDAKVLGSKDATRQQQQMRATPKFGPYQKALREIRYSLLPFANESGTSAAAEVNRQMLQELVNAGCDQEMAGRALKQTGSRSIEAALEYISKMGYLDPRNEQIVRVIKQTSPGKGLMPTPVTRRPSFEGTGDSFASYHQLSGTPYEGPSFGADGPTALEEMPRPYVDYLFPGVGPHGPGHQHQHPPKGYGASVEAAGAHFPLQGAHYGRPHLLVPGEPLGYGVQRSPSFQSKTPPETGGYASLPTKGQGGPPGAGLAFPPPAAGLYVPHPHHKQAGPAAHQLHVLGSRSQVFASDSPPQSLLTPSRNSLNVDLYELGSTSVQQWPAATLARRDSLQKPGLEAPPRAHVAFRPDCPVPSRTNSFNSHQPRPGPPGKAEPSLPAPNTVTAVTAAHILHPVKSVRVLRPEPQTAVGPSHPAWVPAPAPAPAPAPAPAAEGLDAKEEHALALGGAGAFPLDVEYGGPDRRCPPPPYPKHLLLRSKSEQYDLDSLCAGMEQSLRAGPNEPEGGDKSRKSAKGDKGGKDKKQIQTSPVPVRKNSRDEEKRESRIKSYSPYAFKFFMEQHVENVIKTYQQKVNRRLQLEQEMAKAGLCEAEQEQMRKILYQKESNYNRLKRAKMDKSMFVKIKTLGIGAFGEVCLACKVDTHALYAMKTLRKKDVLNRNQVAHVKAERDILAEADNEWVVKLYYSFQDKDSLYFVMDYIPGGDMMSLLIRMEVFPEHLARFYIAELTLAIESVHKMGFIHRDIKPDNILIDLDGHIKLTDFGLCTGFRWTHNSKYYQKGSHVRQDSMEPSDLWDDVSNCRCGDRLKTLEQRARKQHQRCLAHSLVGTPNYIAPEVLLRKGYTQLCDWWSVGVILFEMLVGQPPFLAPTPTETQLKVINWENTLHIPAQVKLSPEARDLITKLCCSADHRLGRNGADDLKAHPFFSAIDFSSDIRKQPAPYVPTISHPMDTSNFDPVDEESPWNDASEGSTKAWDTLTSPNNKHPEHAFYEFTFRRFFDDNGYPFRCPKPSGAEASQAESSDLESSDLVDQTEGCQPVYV
Cyclin-G-associated kinase (Homo sapiens), sequence (O14976 whole entry, the tested form may be a part): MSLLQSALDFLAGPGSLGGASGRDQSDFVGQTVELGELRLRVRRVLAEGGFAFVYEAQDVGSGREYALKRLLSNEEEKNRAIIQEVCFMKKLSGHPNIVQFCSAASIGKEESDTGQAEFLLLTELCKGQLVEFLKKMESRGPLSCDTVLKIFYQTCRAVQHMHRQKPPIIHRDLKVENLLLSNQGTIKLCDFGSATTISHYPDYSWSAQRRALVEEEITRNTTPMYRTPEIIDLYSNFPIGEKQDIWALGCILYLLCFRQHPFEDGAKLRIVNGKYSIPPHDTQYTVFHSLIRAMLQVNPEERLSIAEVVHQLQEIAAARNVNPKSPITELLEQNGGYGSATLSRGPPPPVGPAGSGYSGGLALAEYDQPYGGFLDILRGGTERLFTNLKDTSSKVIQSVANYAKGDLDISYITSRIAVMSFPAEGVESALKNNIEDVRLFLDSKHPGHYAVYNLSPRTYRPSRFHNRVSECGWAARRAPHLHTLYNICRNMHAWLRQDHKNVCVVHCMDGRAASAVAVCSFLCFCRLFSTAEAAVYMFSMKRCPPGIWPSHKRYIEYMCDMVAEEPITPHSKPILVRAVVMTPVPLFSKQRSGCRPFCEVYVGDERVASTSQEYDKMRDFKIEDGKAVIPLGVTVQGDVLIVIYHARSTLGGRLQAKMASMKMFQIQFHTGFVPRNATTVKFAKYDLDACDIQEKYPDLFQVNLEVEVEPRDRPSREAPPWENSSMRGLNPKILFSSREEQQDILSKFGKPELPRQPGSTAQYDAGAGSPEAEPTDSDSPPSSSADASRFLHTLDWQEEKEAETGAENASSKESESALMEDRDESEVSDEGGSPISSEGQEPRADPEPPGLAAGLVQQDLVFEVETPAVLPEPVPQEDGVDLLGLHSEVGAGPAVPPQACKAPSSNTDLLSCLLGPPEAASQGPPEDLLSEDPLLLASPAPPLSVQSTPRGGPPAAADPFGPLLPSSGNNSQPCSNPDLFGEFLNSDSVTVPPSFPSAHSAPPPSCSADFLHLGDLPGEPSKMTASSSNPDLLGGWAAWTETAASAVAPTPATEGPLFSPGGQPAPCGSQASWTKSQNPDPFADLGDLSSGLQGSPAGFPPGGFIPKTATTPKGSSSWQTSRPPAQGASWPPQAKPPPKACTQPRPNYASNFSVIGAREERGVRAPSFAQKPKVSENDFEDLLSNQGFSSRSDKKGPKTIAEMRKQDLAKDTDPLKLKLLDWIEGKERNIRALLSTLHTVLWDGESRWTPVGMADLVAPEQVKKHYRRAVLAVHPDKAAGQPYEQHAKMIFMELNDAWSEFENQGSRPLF
NUAK family SNF1-like kinase 1 (Homo sapiens), sequence (O60285 whole entry, the tested form may be a part): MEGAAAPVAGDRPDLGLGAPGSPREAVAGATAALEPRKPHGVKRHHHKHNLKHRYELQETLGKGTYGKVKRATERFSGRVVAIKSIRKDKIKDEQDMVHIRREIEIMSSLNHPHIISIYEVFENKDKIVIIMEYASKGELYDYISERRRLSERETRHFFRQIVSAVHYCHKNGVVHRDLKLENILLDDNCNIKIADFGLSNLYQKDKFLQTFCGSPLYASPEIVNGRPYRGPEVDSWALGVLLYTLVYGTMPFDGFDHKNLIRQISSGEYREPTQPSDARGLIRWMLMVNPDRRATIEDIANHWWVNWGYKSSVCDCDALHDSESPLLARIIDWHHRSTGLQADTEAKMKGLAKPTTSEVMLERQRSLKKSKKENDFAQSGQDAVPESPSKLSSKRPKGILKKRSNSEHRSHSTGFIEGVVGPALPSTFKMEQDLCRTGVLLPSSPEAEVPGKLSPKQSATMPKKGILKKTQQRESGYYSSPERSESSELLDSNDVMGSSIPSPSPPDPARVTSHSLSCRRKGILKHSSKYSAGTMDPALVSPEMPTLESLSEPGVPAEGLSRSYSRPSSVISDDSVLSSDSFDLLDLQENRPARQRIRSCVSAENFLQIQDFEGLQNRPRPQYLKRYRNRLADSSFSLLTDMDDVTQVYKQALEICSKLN
Uncharacterized serine/threonine-protein kinase SBK3 (Homo sapiens), sequence (P0C264 whole entry, the tested form may be a part): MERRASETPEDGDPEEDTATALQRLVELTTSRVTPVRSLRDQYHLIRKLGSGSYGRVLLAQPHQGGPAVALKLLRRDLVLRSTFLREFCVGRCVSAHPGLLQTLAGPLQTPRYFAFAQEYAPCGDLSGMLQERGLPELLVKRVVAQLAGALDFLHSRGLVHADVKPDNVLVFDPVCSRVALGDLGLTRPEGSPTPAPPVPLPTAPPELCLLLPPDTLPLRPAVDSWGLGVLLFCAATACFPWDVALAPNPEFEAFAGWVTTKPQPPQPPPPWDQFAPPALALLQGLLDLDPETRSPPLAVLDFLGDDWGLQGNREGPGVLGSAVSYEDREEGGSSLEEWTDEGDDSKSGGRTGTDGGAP
Dual specificity mitogen-activated protein kinase kinase 7 (Homo sapiens), sequence (O14733 whole entry, the tested form may be a part): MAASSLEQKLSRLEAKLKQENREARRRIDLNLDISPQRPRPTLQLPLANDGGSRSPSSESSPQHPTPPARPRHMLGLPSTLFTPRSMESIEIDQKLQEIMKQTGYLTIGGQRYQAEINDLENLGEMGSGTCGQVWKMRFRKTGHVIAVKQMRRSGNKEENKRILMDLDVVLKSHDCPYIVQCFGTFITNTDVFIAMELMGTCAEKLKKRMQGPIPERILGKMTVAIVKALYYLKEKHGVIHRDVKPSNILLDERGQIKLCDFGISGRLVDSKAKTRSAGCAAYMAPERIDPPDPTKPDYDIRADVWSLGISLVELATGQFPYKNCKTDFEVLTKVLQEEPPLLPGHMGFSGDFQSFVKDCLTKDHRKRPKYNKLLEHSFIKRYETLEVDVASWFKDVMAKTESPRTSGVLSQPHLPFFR

For `COCCN[C@H]1CC[C@H](Nc2cc(-c3csc(NCC4(C#N)CCOCC4)n3)c(Cl)cn2)CC1`, the GI50 (A-375) was 44 nM, the EC50 [1] was less than 100 nM and the inhibition [1] was “Dose-dependent effect”. The Activity (Homo sapiens) was “Dose-dependent effect”, the Cmax [2] was 573 ng/mL and the MRT last [3] was 1.25 h. The TGI (MV4-11) was “Active”, the Activity [4] was 100% and the Activity [5] was 96%. For the same molecule, the Activity [6] was 96%, the Activity [7] was 89% and the Activity [8] was 88%. For the same molecule, the Activity [9] was 96%, the Activity [10] was 100% and the Activity [11] was 84%. The Activity [12] was 100%, the Activity [13] was 100% and the Activity [14] was 100%. It also gave an Activity [15] of 95%, an Activity [16] of 89% and an Activity [17] of 81%. The Activity [18] was 99%.
